Assay outcomes as filed in PubChem BioAssay.
In the library only some 2.7% were active in any assay of this set; here they are far more common.
ARFGAP1 inh – inhibitors of rat ARFGAP1 GAP activity, primary screen, biochemical, fluorescence polarization, GDP tracer. ADP-ribosylation factor GTPase-activating protein 1 (Rattus norvegicus), Q62848. Arfgap1-stimulated ARF1 GTP hydrolysis, GDP FP detection. inhibition, % at 16.5 µM. 360,000 tested, 0.26% active. AID 651572, 2012;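 active = inhibition above a per-plate limit, mean inhibition of low control wells plus 3 SD, cut at about 25% in these data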
Target sequence (Q62848 1-136 limits assumed): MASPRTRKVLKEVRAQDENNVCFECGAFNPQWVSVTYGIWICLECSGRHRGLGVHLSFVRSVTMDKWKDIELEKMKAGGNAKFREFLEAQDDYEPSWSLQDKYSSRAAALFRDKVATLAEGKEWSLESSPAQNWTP
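Repeats: one replicate per compound; assay system: rat Arfgap1 catalytic domain, aa 1-136; times: enzyme reaction 120 min at 25 °C after 20 min preincubation; detection: FP of antibody-bound GDP Alexa 633 tracer, ex 620/em 688 nm; benchmarks: high control wells lacking Arfgap1, low control full reaction with DMSO; reagent: human ARF1(Δ1-17)-GTP substrate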
ASAP1 inh – inhibitors of human ASAP1 ArfGAP activity, primary screen, biochemical, fluorescence polarization. Arf-GAP with SH3 domain, ANK repeat and PH domain-containing protein 1 (Homo sapiens), …. AID 624377, 2012. 360,000 tested, 0.19% active. inhibition, % at 16.5 µM. ASAP1-stimulated ARF1 GTP hydrolysis, GDP FP detection; in the data active = inhibition above about 25%
PAFAH2 inh – PAFAH2 enzyme inhibitors, primary screen, biochemical, fluorescence polarization, human; Platelet-activating factor acetylhydrolase 2, cytoplasmic (Homo sapiens), Q99487; recombinant PAFAH2, FP-rhodamine activity probe; inhibition, % at 3.39 µM; 340,000 tested, 0.99% active; AID 492956, 2010;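 active = inhibition above the mean over all tested compounds plus 3 SD, cut at about 30% in these data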;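 also: inhibitors block probe labeling of enzyme so polarization drops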
pPAFAH inh – pPAFAH enzyme inhibitors, primary screen, biochemical, fluorescence polarization, human. Platelet-activating factor acetylhydrolase (Homo sapiens), Q13093. recombinant pPAFAH, FP-rhodamine probe fluorescence polarization. inhibition, % at 3.39 µM. 330,000 tested, 1.5% active. AID 463082, 2010;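 active = inhibition above the mean inhibition across the screen plus 3 SD, cut at about 25% in these data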;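 also: inhibitors block binding of the rhodamine activity-based probe so polarization drops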
PAFAH1B3 inh – PAFAH1B3 enzyme inhibitors, primary screen, biochemical, fluorescence polarization, human; recombinant PAFAH1B3, FP-rhodamine probe; inhibition, % at 3.39 µM; AID 492972, 2010; 340,000 tested, 0.28% active;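 active = inhibition above the screen-wide average of all tested compounds plus 3 SD, cut at about 25% in these data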
Target sequence (Q15102 whole entry, looked up): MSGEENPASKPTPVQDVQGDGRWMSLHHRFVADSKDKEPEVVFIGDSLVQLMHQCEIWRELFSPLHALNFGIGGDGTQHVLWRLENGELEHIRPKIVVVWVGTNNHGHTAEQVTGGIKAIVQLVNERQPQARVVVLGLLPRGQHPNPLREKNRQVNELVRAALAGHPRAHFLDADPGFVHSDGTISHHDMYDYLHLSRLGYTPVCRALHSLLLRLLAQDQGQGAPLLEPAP
PAFAH1B2 inh – PAFAH1B2 enzyme inhibitors, primary screen, biochemical, fluorescence polarization, human. Platelet-activating factor acetylhydrolase IB subunit alpha2 (Homo sapiens), P68402. recombinant PAFAH1B2, FP-rhodamine activity probe. inhibition, % at 3.39 µM. 340,000 tested, 1.2% active. AID 492953, 2010;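 active = inhibition above the mean of all tested compounds plus 3 SD, cut at about 24% in these data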
Target sequence (P68402 whole entry, looked up): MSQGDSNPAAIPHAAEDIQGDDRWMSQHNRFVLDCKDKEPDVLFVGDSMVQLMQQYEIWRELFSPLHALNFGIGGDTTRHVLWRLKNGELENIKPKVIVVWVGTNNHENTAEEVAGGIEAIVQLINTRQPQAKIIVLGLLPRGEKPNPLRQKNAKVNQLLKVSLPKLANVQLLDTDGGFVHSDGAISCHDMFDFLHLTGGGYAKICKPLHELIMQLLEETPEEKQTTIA
ASAP1 inh confirm – ASAP1 GAP activity inhibitors, confirmation, biochemical, fluorescence polarization, human, triplicate; shares compounds with ASAP1 inh; ASAP1-stimulated Arf1 GTPase, GDP fluorescence polarization; inhibition, % at 16.5 µM; 620 tested, 37% active; AID 624431, 2012;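 active = mean inhibition over triplicates exceeds the hit threshold derived for the earlier primary screening run, cut at about 25% in these data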
Numbers stand for hits.

How did CCOC(=O)C1=C(C)Nc2ccccc2N=C1NC(=O)C(CC)c1ccccc1 (stereo not drawn) do in these assays?
ARFGAP1 inh: inactive; ASAP1 inh: inactive; PAFAH2 inh: inactive; pPAFAH inh: inactive; PAFAH1B3 inh: inactive; PAFAH1B2 inh: inactive

Results for COc1ccc(Nc2ncnc3sc(-c4ccccc4)cc23)cc1OC ?
ARFGAP1 inh: inactive; ASAP1 inh: 26; PAFAH2 inh: inactive; pPAFAH inh: 32; PAFAH1B3 inh: 32; PAFAH1B2 inh: inactive; ASAP1 inh confirm: 28

Results for Cc1cc(/C=N/n2c(COc3ccccc3C)nc3ccccc3c2=O)c(O)c([N+](=O)[O-])c1 ?
ARFGAP1 inh: inactive; ASAP1 inh: inactive; PAFAH2 inh: inactive; pPAFAH inh: inactive; PAFAH1B3 inh: inactive; PAFAH1B2 inh: inactive

What do the screens show for `COc1ccc(S(=O)(=O)N2CCCC2)c(Cl)c1Cl`?
ARFGAP1 inh: inactive; ASAP1 inh: 25; PAFAH2 inh: inactive; pPAFAH inh: inactive; PAFAH1B3 inh: inactive; PAFAH1B2 inh: inactive; ASAP1 inh confirm: inactive

How did CCOC(=O)c1ccc(Oc2cn[nH]c2-c2ccc(O)cc2O)cc1 do in these assays?
ARFGAP1 inh: inactive; ASAP1 inh: 27; PAFAH2 inh: inactive; pPAFAH inh: inactive; PAFAH1B3 inh: inactive; PAFAH1B2 inh: inactive; ASAP1 inh confirm: inactive

How did Cc1noc(C)c1NC(=O)N(C)C[C@H]1OCCCC[C@@H](C)Oc2ccc(NS(=O)(=O)c3ccccc3)cc2C(=O)N([C@H](C)CO)C[C@@H]1C do in these assays?
ARFGAP1 inh: inactive; ASAP1 inh: 26; ASAP1 inh confirm: inactive

What do the screens show for `S=C1Nc2ccccc2CS1`?
ARFGAP1 inh: inactive; ASAP1 inh: inactive

Results for CC(C)c1ccc(NC(=O)COC(=O)c2cc(=O)[nH]c3ccccc23)cc1 ?
ARFGAP1 inh: inactive; ASAP1 inh: inactive; PAFAH2 inh: inactive; pPAFAH inh: inactive; PAFAH1B3 inh: inactive; PAFAH1B2 inh: inactive

Results for CC(=O)c1cccc(NC(=O)CSc2ccc(-c3ccco3)nn2)c1 ?
ARFGAP1 inh: inactive; ASAP1 inh: inactive; PAFAH2 inh: inactive; pPAFAH inh: inactive; PAFAH1B3 inh: inactive; PAFAH1B2 inh: inactive

What do the screens show for `CC(Oc1ccc(Cl)cc1Cl)C(=O)NCCC1=CCCCC1` (stereo not drawn)?
ARFGAP1 inh: inactive; ASAP1 inh: inactive; PAFAH2 inh: inactive; pPAFAH inh: inactive; PAFAH1B3 inh: inactive; PAFAH1B2 inh: inactive

How did O=S(=O)(c1ccccc1)N1CCC2(CC1)CO2 do in these assays?
ARFGAP1 inh: inactive; ASAP1 inh: inactive; PAFAH2 inh: inactive; pPAFAH inh: inactive; PAFAH1B3 inh: inactive; PAFAH1B2 inh: inactive

How did COc1cnc(-c2ccccc2)nc1Oc1cccc(C)c1 do in these assays?
ARFGAP1 inh: inactive; ASAP1 inh: 25; PAFAH2 inh: inactive; pPAFAH inh: inactive; PAFAH1B3 inh: inactive; PAFAH1B2 inh: inactive; ASAP1 inh confirm: inactive

Results for Cc1ccc(NCN2C(=O)c3ccccc3C2=O)c(C)n1 ?
ARFGAP1 inh: inactive; ASAP1 inh: inactive

What do the screens show for `COC(=O)C1CN(S(=O)(=O)c2ccccc2)CCN1S(=O)(=O)c1ccccc1` (stereo not drawn)?
ARFGAP1 inh: inactive; ASAP1 inh: inactive; PAFAH2 inh: inactive; pPAFAH inh: inactive; PAFAH1B3 inh: inactive; PAFAH1B2 inh: inactive

What do the screens show for `CC1(C)SC(=S)N(/N=C/c2ccc(O)cc2)C1N(O)C(=O)Nc1ccc([N+](=O)[O-])cc1` (stereo not drawn)?
ARFGAP1 inh: inactive; ASAP1 inh: 25; PAFAH2 inh: inactive; pPAFAH inh: inactive; PAFAH1B3 inh: inactive; PAFAH1B2 inh: inactive; ASAP1 inh confirm: inactive

What do the screens show for `COc1cccc(-n2nnc3c(=O)n(Cc4ccc(Br)cc4)cnc32)c1`?
ARFGAP1 inh: inactive; ASAP1 inh: 28; PAFAH2 inh: inactive; pPAFAH inh: inactive; PAFAH1B3 inh: inactive; PAFAH1B2 inh: inactive; ASAP1 inh confirm: 35

Results for CSCCNC(=O)C1(C)CCN1C(=O)CCc1ccccc1 (stereo not drawn) ?
ARFGAP1 inh: inactive; ASAP1 inh: 29; ASAP1 inh confirm: inactive

What do the screens show for `Cc1ccc(NC(=O)CSc2nnc(-c3ccc(S(=O)(=O)N4CCCC4)cc3)o2)cc1C`?
ARFGAP1 inh: inactive; ASAP1 inh: 31; PAFAH2 inh: inactive; pPAFAH inh: inactive; PAFAH1B3 inh: inactive; PAFAH1B2 inh: inactive; ASAP1 inh confirm: inactive

Results for COCCN1CCN(C(=O)C2CCC(=O)N(Cc3cccc(C(F)(F)F)c3)C2)CC1 (stereo not drawn) ?
ARFGAP1 inh: inactive; ASAP1 inh: inactive; PAFAH2 inh: inactive; PAFAH1B3 inh: inactive; PAFAH1B2 inh: inactive

How did COC(=O)CNC(c1ccccc1)c1cc(Br)ccc1NC(=O)OCc1ccccc1 (stereo not drawn) do in these assays?
ARFGAP1 inh: inactive; ASAP1 inh: inactive; PAFAH2 inh: inactive; pPAFAH inh: inactive; PAFAH1B3 inh: inactive; PAFAH1B2 inh: inactive

How did O=C(CCc1nc2ccccc2c(=O)[nH]1)OCc1ccc(Cl)cc1Cl do in these assays?
ARFGAP1 inh: inactive; ASAP1 inh: inactive; PAFAH2 inh: inactive; pPAFAH inh: inactive; PAFAH1B3 inh: inactive; PAFAH1B2 inh: inactive

What do the screens show for `COc1cc2sc(-c3ccc(S(C)(=O)=O)cc3)c(C#CCO)c2cc1OC`?
ARFGAP1 inh: inactive; ASAP1 inh: 30; PAFAH2 inh: inactive; pPAFAH inh: inactive; PAFAH1B3 inh: inactive; PAFAH1B2 inh: inactive; ASAP1 inh confirm: inactive

How did CC(/C=N/NC(=O)c1nnn(-c2nonc2N)c1C(C)C)=C\c1ccccc1 do in these assays?
ARFGAP1 inh: inactive; ASAP1 inh: 29; PAFAH2 inh: inactive; pPAFAH inh: inactive; PAFAH1B3 inh: inactive; PAFAH1B2 inh: inactive; ASAP1 inh confirm: inactive

What do the screens show for `CC(C)(C)c1nc(N2CCN(C(=O)c3ccco3)CC2)c2nnn(Cc3ccccc3)c2n1`?
ARFGAP1 inh: inactive; ASAP1 inh: 49; PAFAH2 inh: inactive; pPAFAH inh: inactive; PAFAH1B3 inh: inactive; PAFAH1B2 inh: inactive; ASAP1 inh confirm: inactive

What do the screens show for `CN1CCN(c2ccccc2NC(=O)Cn2ncc3c([nH]c4ccccc43)c2=O)CC1`?
ARFGAP1 inh: inactive; ASAP1 inh: inactive; PAFAH2 inh: inactive; pPAFAH inh: inactive; PAFAH1B3 inh: inactive; PAFAH1B2 inh: inactive

Results for Cc1onc(-c2ccccc2)c1C(=O)N/N=C/c1cc2c(cc1Cl)OCO2 ?
ARFGAP1 inh: inactive; ASAP1 inh: inactive; PAFAH2 inh: inactive; pPAFAH inh: inactive; PAFAH1B3 inh: inactive; PAFAH1B2 inh: inactive
